Source: PubChem BioAssay
dFosB activator – enhances mouse delta FosB homodimer DNA binding. purified delta FosB, TAMRA-CDK5 oligo fluorescence polarization; percent of positive-control signal above neutral wells. activation, % at 25 µM. actives 0.99% (n = 340,000);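 active = mean activation above about 17%, with every replicate also reaching it, limit read from the data, passing the limit was not always enough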
Target sequence (P13346 whole entry, looked up): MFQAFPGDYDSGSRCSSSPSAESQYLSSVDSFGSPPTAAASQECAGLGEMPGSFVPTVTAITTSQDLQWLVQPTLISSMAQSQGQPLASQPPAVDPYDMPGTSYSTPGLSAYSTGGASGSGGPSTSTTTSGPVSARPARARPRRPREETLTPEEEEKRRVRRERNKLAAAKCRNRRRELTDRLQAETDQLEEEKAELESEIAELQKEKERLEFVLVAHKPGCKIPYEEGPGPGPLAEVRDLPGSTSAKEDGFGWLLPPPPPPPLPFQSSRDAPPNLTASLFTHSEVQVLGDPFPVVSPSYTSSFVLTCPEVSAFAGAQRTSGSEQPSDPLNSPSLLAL
FGF22 binding – binders of recombinant human FGF22 by thermal shift; Q9HCT0; SYPRO orange fluorescence; percent of sucrose octasulfate shift, DMSO zero; activity (Tm shift, normalised), % at 9.99 µM; actives 1.5% (n = 340,000); AID 651658;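 active = mean Tm shift, scaled 0 neutral to 100 positive control, at about 1.3% or above, every replicate too, limit read from the data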
S100A4 MyoIIA – inhibitors of human S100A4 binding to myosin IIA peptide. P26447. S100A4/TAMRA-MyoIIA peptide fluorescence polarization. inhibition, % at 10.7 µM. actives 0.14% (n = 360,000);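 active = mean inhibition of at least 70% across replicates, with every replicate also reaching that level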
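Test system: S100A4 monomer protein; Medium: HEPES pH 7.2 with CaCl2, KCl, NaCl, DTT, Triton; Probe or stimulus: TAMRA-labelled myosin IIA heavy-chain peptide probe, 5 nM; Doses: one dose per compound; Times: polarization read 5 min after assay mix addition, stable 5–60 min; Benchmarks: neutral control DMSO, positive control TFP.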
F508del corr – CFTR F508del correction in bronchial cells. CFBE cells, YFP halide quenching; stimulated with forskolin plus potentiator P3; % fluorescence drop versus neutral controls. actives 0.36% (n = 350,000). activity (quench increase), % at 7.58 µM. AID 720511;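 active = mean added fluorescence quench of at least 8% versus neutral control, with both replicates also reaching 8%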;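 note: cells transiently co-express mutant CFTR-F508del with the halide-sensitive YFP; corrector assay measuring rescue of mutant channel to the surface after 24 h compound exposure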
The depositor's hits bear a star; . = not tested or not shown. Only some compounds are listed: those with a hit (about 2.2% of all), similar ones and a draw of the others.

SMILES	dFosB activator	FGF22 binding	S100A4 MyoIIA	F508del corr
O=C(C[C@H]1C[C@H]2c3cc(NS(=O)(=O)c4ccccc4)ccc3O[C@H]2[C@H](CO)O1)N1CCCCC1	.	0	2	-3
COC(=O)c1c(NC(=O)c2ccco2)sc(C)c1C	-1	.	.	.
C[C@H](CO)N1C[C@H](C)[C@@H](CN(C)Cc2ccc(C(=O)O)cc2)Oc2ccc(NC(=O)C3CC3)cc2C1=O	.	-1	-1	1
Cc1ccc(C(NC(=O)c2ccccc2)C(Cl)Cl)cc1 (configuration not stated)	-6	0	1	1
CO[C@@H]1CN(C)C(=O)c2cc(NC(=O)C3CCC3)ccc2OC[C@@H](C)NC[C@@H]1C	.	0	-4	-2
COC(=O)[C@]1(Cc2ccccc2)N[C@H](CN(C)C(=O)COc2ccccc2)[C@@H]2C(=O)N(C)C(=O)[C@@H]21	-7	43*	2	-2
COc1c(O[C@@H]2O[C@H](CO)[C@@H](O)[C@H](O)[C@H]2O)cc2c(c1OC)-c1ccc(SC)c(=O)cc1C(NC(C)=O)CC2 (some centres not stated)	-3	0	-3	14*
COc1ccc(Nc2nc(-c3sc(C)nc3C)cs2)cc1	-2	0	0	9.1*
COc1ccc([Si](C)(C)[C@@H]2[C@@H](CCO)O[C@]3(C(=O)N(Cc4ccc(NC(=O)[C@H](C)O)cc4)c4ccccc43)[C@H]2C)cc1	.	0	-9	-9
COc1ccc(CN(C)C[C@H]2Oc3c(NS(=O)(=O)c4cccs4)cccc3C(=O)N([C@@H](C)CO)C[C@@H]2C)cc1	.	0	12	-1
COc1ccc(OC)c(-c2nnc3n2N=C(c2ccc(OC)c(OC)c2)CS3)c1	2	0	3	9.5*
COCC(=O)N1[C@@H](CO)[C@H](c2ccccc2)[C@@H]1CN(C)C(=O)c1cccnc1	.	0	0	-2
CCC(=O)N1C[C@@H](O)COC[C@@H]2O[C@H](CC(=O)NCC3CCCCC3)CC[C@H]21	.	0	26	-1
COc1ccc(/C=C2\Sc3ccc(C(=O)NCCN4CCCCCC4)cc3N(C)C2=O)cc1	27*	0	-5	-1
CCNC(=O)CC1C(=O)N(c2ccc(OC)cc2)C(=O)N1Cc1ccc(OC)cc1 (configuration not stated)	-4	.	.	.
COc1cccc(/C=N/NC(=O)CCn2nnc3ccccc32)c1	-7	44*	-11	0
CC1(C)OC2CC3C4CCC5=CC(=O)CCC5(C)C4(F)C(O)CC3(C)C2(C(=O)CO)O1 (configuration not stated)	-14	44*	0	1
COc1ccc(CN(C)C[C@H]2Oc3ccc(NC(=O)Nc4c(C)noc4C)cc3C(=O)N([C@H](C)CO)C[C@H]2C)cc1	.	0	-6	1
CC(C)NC(=O)N(C)C[C@H]1Oc2cc(C#C[C@H](C)O)ccc2S(=O)(=O)N([C@H](C)CO)C[C@H]1C	.	.	.	1
FC(F)(F)c1cccc(Cc2noc(CN3CCCC3)n2)c1	4	0	-2	-1
Cc1noc(C)c1S(=O)(=O)Nc1ccc2c(c1)CC(=O)N([C@H](C)CO)C[C@@H](C)[C@H](CN(C)Cc1ccncc1)O2	.	0	-6	0
CCCNC(=O)c1cc(S(=O)(=O)N2CCc3ccccc32)cn1C	2	0	8	-1
C[C@@H]1CN([C@@H](C)CO)S(=O)(=O)c2ccc(C#CC3CCCC3)cc2O[C@H]1CN(C)C(=O)C1CC1	.	0	0	0
CCN1C(=O)[C@H]2[C@@H](c3ccc(-c4ccc(Cl)c(Cl)c4)cc3)N[C@@](C)(C(=O)OC)[C@H]2C1=O	-3	0	0	8.2*
COC(=O)/C=C1/C(=O)N/C(=N\c2nc(C)cc(C)n2)N1c1ccc(OC)cc1	5	44*	-2	3
SMILES	dFosB activator	FGF22 binding	S100A4 MyoIIA	F508del corr
CCC(=O)N1C[C@H](C)[C@@H](OC)CN(C)C(=O)c2cc(NS(C)(=O)=O)ccc2OC[C@H]1C	.	0	-6	-1
Cc1noc(C)c1S(=O)(=O)Nc1ccc2c(c1)C(=O)N([C@H](C)CO)C[C@H](C)[C@@H](CN(C)S(=O)(=O)c1cn(C)cn1)OCCCC[C@@H](C)O2	.	0	-6	-3
CCOc1ccc(CCNC(=O)c2nnn(CC(=O)Nc3ccc(OC)cc3)c2N)cc1OCC	7	0	-5	1
C[C@@H](NC(=O)Cn1cnc2c(OCc3ccccc3)ncnc21)c1cccc2ccccc12	26*	0	-13	-1
COc1ccc(N2CS(=O)CC2=O)cc1 (configuration not stated)	5	43*	5	-1
CN(CC(=O)Nc1ccc(F)cc1)C(=O)CSc1nc2ncc(Cl)cc2[nH]1	-7	43*	-2	-2
CCc1nnc(NS(=O)(=O)c2ccc(NC(=O)c3ccccc3C)cc2)s1	-4	43*	5	-1
COc1ccc(/C=N/NC(=O)CNc2c(Br)cc(C)cc2Br)c(C(=O)O)c1OC	-2	.	.	.
CCCC(=O)Nc1ccc2c(c1)C(=O)N(C)[C@@H]1CC[C@@H](CC(=O)N3CCc4ccccc4C3)O[C@@H]1CO2	.	0	.	-3
